Experimental data published in ChEMBL document CHEMBL1909502, “Design and synthesis of 2-(1, 3-dioxoisoindolin-2-yl)-N-(4-oxo-2-substitutedthiazolidin-3-yl) acetamide derivatives as potential anticonvulsant agents” (Eur J Med Chem, 2011).
The source made the active and inactive calls. The rule behind the calls is not given here.

Columns and labels:
[1] = test system: Mus musculus; assay: Neurotoxicity in Swiss albino CF1 mouse assessed as decrease in locomotor activity at 30 mg/kg, ip after 0.5 hrs postdose; type: toxicity, organism-based; set-up: dose 30 mg/kg, route intraperitoneal; scale not given: the % may be the effect or the level left; details: in vivo
Summary of the method: (§1)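 Compounds in 30% PEG 200 were given i.p. at 30 mg/kg to male Swiss albino CF-1 mice. Locomotor activity was scored digitally in an actophotometer for 10 min, 24 h before dosing and again 0.5 h and 4 h after. The value is the % decrease against the pre-treatment score, as mean ± SEM, with Student's t test at p < 0.05.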

[2] = Octanol-phosphate buffer partition coefficient, log P of the compound at 5 mg after 24 hrs by UV spectroscopic analysis; type: physicochemical
Summary of the method: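 Octanol/phosphate buffer partition at room temperature. 5 mg of drug was added to 10 mL octanol plus 10 mL buffer and shaken mechanically for 24 h. The mixture was left to equilibrate for 6 h, and the phases were separated and membrane-filtered. Drug in the aqueous phase was quantified by UV spectroscopy.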

[3] = test system: Mus musculus; assay: Anticonvulsant activity in ip dosed Swiss albino CF1 mouse assessed as protection against subcutaneous pentylenetetrazole-induced seizures after 4 hrs; type: functional; details: Swiss albino CF1, 4 h, read-out: MED
Summary of the method: (§2)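 Male Swiss albino CF-1 mice, 20–30 g. Compounds were suspended in 0.5% methyl cellulose and given i.p. at 0.01 mL/g, at 30, 100 and 300 mg/kg. MES and sc PTZ seizure tests followed reported procedures at 0.5 h and 4 h post-dose. The value is the minimal dose protecting 50% or more of the animals.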

[4] = test system: Mus musculus; assay: Anticonvulsant activity in ip dosed Swiss albino CF1 mouse assessed as protection against maximal electroshock-induced seizures after 4 hrs; type: functional; details: read-out: MED; summary of the method: as §2
[5] = test system: Mus musculus; assay: Neurotoxicity in Swiss albino CF1 mouse assessed as minimal motor deficit at 30 to 300 mg/kg, ip after 0.5 hrs by rotarod test; type: toxicity, organism-based; set-up: dose 30-300 mg/kg, route intraperitoneal; details: in vivo
Summary of the method: (§3)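 Mice (male Swiss albino CF-1, groups of 5) were trained on an accelerating rotarod at 10 rpm with a 3.2 cm rod and had to stay on for two consecutive 90 s trials. Trained animals then received 30, 100 or 300 mg/kg i.p. Deficit was inability to stay on the rod for at least 1 min in each of three trials, checked at 0.5 h and 4 h. The value is the minimal dose giving deficit in 50% or more of the animals.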

[6] = test system: Mus musculus; assay: Neurotoxicity in Swiss albino CF1 mouse assessed as decrease in locomotor activity at 30 mg/kg, ip after 4 hrs postdose; type: toxicity, organism-based; set-up: dose 30 mg/kg, route intraperitoneal; scale not given: the % may be the effect or the level left; details: in vivo; summary of the method: as §1
[7] = test system: Mus musculus; assay: Neurotoxicity in Swiss albino CF1 mouse assessed as minimal motor deficit at 30 to 300 mg/kg, ip after 4 hrs by rotarod test; type: toxicity, organism-based; set-up: dose 30-300 mg/kg, route intraperitoneal; details: in vivo; summary of the method: as §3
[8] = test system: Mus musculus; assay: Anticonvulsant activity in ip dosed Swiss albino CF1 mouse assessed as protection against subcutaneous pentylenetetrazole-induced seizures after 0.5 hrs; type: functional; details: Swiss albino CF1, 0.5 h, read-out: MED; summary of the method: as §2
[9] = test system: Mus musculus; assay: Anticonvulsant activity in ip dosed Swiss albino CF1 mouse assessed as protection against maximal electroshock-induced seizures after 0.5 hrs; type: functional; details: read-out: MED; summary of the method: as §2
[10] = test system: Mus musculus; assay: Anticonvulsant activity in Swiss albino CF1 mouse assessed as protection against subcutaneous pentylenetetrazole-induced seizures at 30 to 300 mg/kg, ip after 0.5 hrs postdose; type: functional, organism-based; summary of the method: as §2
[11] = test system: Mus musculus; assay: Anticonvulsant activity in Swiss albino CF1 mouse assessed as protection against subcutaneous pentylenetetrazole-induced seizures at 30 to 300 mg/kg, ip after 4 hrs postdose; type: functional, organism-based; summary of the method: as §2
[12] = test system: Mus musculus; assay: Neurotoxicity in ip dosed Swiss albino CF1 mouse assessed as minimum dose required to produce minimal motor deficit after 4 hrs by rotarod test; type: toxicity, organism-based; details: in vivo; summary of the method: as §3
[13] = test system: Mus musculus; assay: Anticonvulsant activity in Swiss albino CF1 mouse assessed as protection against maximal electroshock-induced seizures at 30 to 300 mg/kg, ip after 0.5 hrs postdose; type: functional, organism-based; summary of the method: as §2
[14] = test system: Mus musculus; assay: Neurotoxicity in ip dosed Swiss albino CF1 mouse assessed as minimum dose required to produce minimal motor deficit after 0.5 hrs by rotarod test; type: toxicity, organism-based; details: in vivo; summary of the method: as §3

Row | Structure (SMILES) | Activity [1] | logP at 24 h [2] | minimal effective dose [3] | minimal effective dose [4] | Activity [5] | Activity [6] | Activity [7] | minimal effective dose [8] | minimal effective dose [9] | Activity [10] | Activity [11] | MTC [12] | Activity [13] | MTC [14]
1 | Cc1ccc(C2SCC(=O)N2NC(=O)CN2C(=O)c3ccccc3C2=O)cc1 (stereo not given) | 25.94% | 2.97 | 300 mg/kg | 30 mg/kg | Non-toxic | 68.16% | Non-toxic | 100 mg/kg | 30 mg/kg |  |  |  |  | 
2 | CN(C)c1ccc(C2SCC(=O)N2NC(=O)CN2C(=O)c3ccccc3C2=O)cc1 (stereo not given) | 9.78% | 2.84 | 300 mg/kg | 300 mg/kg | Non-toxic | 44.08% | Non-toxic | 300 mg/kg | 300 mg/kg |  |  |  |  | 
3 | O=C(CN1C(=O)c2ccccc2C1=O)NN1C(=O)CSC1c1cccnc1 (stereo not given) | 18.03% | 1.25 |  | 300 mg/kg | Non-toxic | 24.01% | Non-toxic |  | 100 mg/kg | inactive | inactive |  |  | 
4 | O=C(CN1C(=O)c2ccccc2C1=O)NN1C(=O)CSC1c1cccs1 (stereo not given) | 63.04% | 2.15 |  | 100 mg/kg | Non-toxic | 71.73% |  |  |  | inactive | inactive | 100 mg/kg | inactive | 
5 | COc1cc(C2SCC(=O)N2NC(=O)CN2C(=O)c3ccccc3C2=O)ccc1O (stereo not given) | 38.13% | 1.31 | 300 mg/kg | 100 mg/kg | Non-toxic | 7.31% | Non-toxic | 300 mg/kg | 30 mg/kg |  |  |  |  | 
6 | O=C(CN1C(=O)c2ccccc2C1=O)NN1C(=O)CSC1c1ccccc1O (stereo not given) | 32.63% | 1.46 |  | 100 mg/kg |  | 36.91% |  |  | 100 mg/kg | inactive | inactive | 100 mg/kg |  | 100 mg/kg
7 | COc1ccc(C2SCC(=O)N2NC(=O)CN2C(=O)c3ccccc3C2=O)cc1 (stereo not given) | 3.25% | 1.97 |  | 100 mg/kg |  | 14.93% |  |  | 100 mg/kg | inactive | inactive | 300 mg/kg |  | 300 mg/kg
8 | CCCC(CCC)C(=O)[O-].[Na+] [VALPROATE SODIUM] |  |  |  |  | Non-toxic |  | Non-toxic | 300 mg/kg |  |  | inactive |  |  | 
9 | O=C(CN1C(=O)c2ccccc2C1=O)NN1C(=O)CSC1c1c[nH]c2ccccc12 (stereo not given) | 9.95% | 1.59 |  | 300 mg/kg | Non-toxic | 25.84% | Non-toxic | 300 mg/kg | 300 mg/kg |  | inactive |  |  | 
10 | O=C(CN1C(=O)c2ccccc2C1=O)NN1C(=O)CSC1c1ccc(Cl)cc1 (stereo not given) | 50.83% | 3.21 |  | 300 mg/kg |  | 16.13% | Non-toxic | 300 mg/kg | 300 mg/kg |  | inactive |  |  | 300 mg/kg
11 | O=C(CN1C(=O)c2ccccc2C1=O)NN1C(=O)CSC1c1ccccc1 (stereo not given) | 50% | 2.23 | 300 mg/kg | 100 mg/kg |  | 64.26% |  | 100 mg/kg | 100 mg/kg |  |  | 30 mg/kg |  | 30 mg/kg
12 | O=C(CN1C(=O)c2ccccc2C1=O)NN1C(=O)CSC1c1ccc(Cl)cc1Cl (stereo not given) | 63.73% | 2.54 | 100 mg/kg | 30 mg/kg |  | 25.55% | Non-toxic | 100 mg/kg |  |  |  |  | inactive | 300 mg/kg
13 | O=C1NC(=O)C(c2ccccc2)(c2ccccc2)N1 [PHENYTOIN] | 33.9% |  |  | 30 mg/kg |  | 18.57% |  |  | 30 mg/kg |  |  | 100 mg/kg |  | 100 mg/kg
14 | COc1ccc(C2SCC(=O)N2NC(=O)CN2C(=O)c3ccccc3C2=O)cc1OC (stereo not given) | 20.25% | 2.78 | 300 mg/kg | 300 mg/kg | Non-toxic | 27.95% | Non-toxic | 100 mg/kg | 300 mg/kg |  |  |  |  | 
15 | O=C(CN1C(=O)c2ccccc2C1=O)NN1C(=O)CSC1c1c(F)cccc1Cl (stereo not given) | 12.01% | 3.79 | 300 mg/kg | 100 mg/kg | Non-toxic | 30.18% | Non-toxic | 300 mg/kg | 100 mg/kg |  |  |  |  | 
16 | O=C(CN1C(=O)c2ccccc2C1=O)NN1C(=O)CSC1/C=C/c1ccccc1 (stereo not given) | 5.66% | 3.65 |  | 300 mg/kg | Non-toxic | 66.5% | Non-toxic | 300 mg/kg | 300 mg/kg |  | inactive |  |  | 
17 | O=C(CN1C(=O)c2ccccc2C1=O)NN1C(=O)CSC1c1ccc(O)cc1 (stereo not given) | 68.37% | 2.4 |  | 100 mg/kg |  | 43.34% |  |  | 30 mg/kg | inactive | inactive | 300 mg/kg |  | 300 mg/kg
